Assay results reported in ChEMBL document CHEMBL1127547, “Synthesis and biological activities of a new set of irreversibly acting 2-(4'-isothiocyanatobenzyl)imidazoline analogs in rat thoracic aorta” (J Med Chem, 1994).
pEC50: −log10 of the molar value. Several values for one entry are separate records, joined by “and”; a condition that tells them apart may be missing. Equal values may be shown once.

How the values were obtained:
[1] = species on record: Rattus norvegicus; assay: Percent of maximal contractile response to compound in rat thoracic aorta strips in the presence of nifedipine
Procedure, shortened: (§1)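 Aortic strips were pretreated with nifedipine 10^-6 M for 60 min. The stock was 0.01 M in EtOH, diluted in 0.01 M sodium phosphate, pH 7.4. Cumulative analog curves followed, read 35–45 min after each addition. Emax is expressed relative to the compound alone. Mean ± SEM, n = 3–4; paired comparison.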

[2] = species on record: Rattus norvegicus; assay: Percent of maximal contractile response to compound with phenoxybenzamine pretreatment on rat thoracic aorta strips
Procedure, shortened: (§2)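 Rat aortic strips (male Sprague-Dawley) were pretreated with phenoxybenzamine 3×10^-6 M for 20 min and washed before cumulative analog curves were run. Responses were taken 20–30 min after each addition. Maximal contraction is expressed relative to 30 μM phenylephrine, obtained before pretreatment. Mean ± SEM, n = 4–7; Student's t test against the untreated control.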

[3] = species on record: Rattus norvegicus; assay: Percent of maximal contractile response to compound without phenoxybenzamine pretreatment on rat thoracic aorta strips
Procedure, shortened: (§3)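 Helically cut thoracic aorta strips from male Sprague-Dawley rats (300–450 g) in a 10-mL water-jacketed bath of physiological salt solution. After 1 h equilibration, strips were primed with 10^-8 M phenylephrine, and a phenylephrine curve (10^-9 to 3×10^-5 M) was run. Cumulative analog curves were read 20–30 min after each addition. Emax is given relative to the 30 μM phenylephrine maximum. Mean ± SEM, n = 4–7.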

[4] = species on record: Rattus norvegicus; assay: Percent of maximal contractile response to compound in rat thoracic aorta strips; procedure, shortened: as §3
[5] = species on record: Rattus norvegicus; assay: Percent of maximal contractile response to compound in rat thoracic aorta strips in the presence of PBZ and CIR
[6] = species on record: Rattus norvegicus; assay: Percent of maximal contractile response to compound in rat thoracic aorta strips in the presence of PBZ and IDA
Procedure, shortened: (§4)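 Rat aortic strips were given PBZ for 20 min, then washed out and exposed to idazoxan for 60 min before cumulative analog curves (3×10^-8–10^-4 M). Readings were taken 35–45 min after each addition. Response is expressed as % of the 30 μM phenylephrine maximum. Mean ± SEM, n = 3–4.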

[7] = species on record: Rattus norvegicus; assay: Concentration that produces 50% of the maximal response to compound in rat thoracic aorta strips; type: functional; procedure, shortened: as §3
[8] = species on record: Rattus norvegicus; assay: Concentration that produces 50% of the maximal response to compound in rat thoracic aorta strips in the presence of PBZ and CIR; type: functional
[9] = species on record: Rattus norvegicus; assay: Concentration that produces 50% of the maximal response to compound in rat thoracic aorta strips in the presence of PBZ and IDA; type: functional; procedure, shortened: as §4
[10] = species on record: Rattus norvegicus; assay: Concentration that produces 50% of the maximal response to compound in rat thoracic aorta strips in the presence of nifedipine; type: functional; procedure, shortened: as §1
[11] = species on record: Rattus norvegicus; assay: Concentration that produces 50% of the maximal response to compound with phenoxybenzamine pretreatment on rat thoracic aorta strips; type: functional; procedure, shortened: as §2
[12] = species on record: Rattus norvegicus; assay: Concentration that produces 50% of the maximal response to compound without phenoxybenzamine pretreatment on rat thoracic aorta strips; type: functional; procedure, shortened: as §3
[13] = species on record: Rattus norvegicus; assay: Percent of maximal contractile response to compound in rat thoracic aorta strips v
[14] = species on record: Rattus norvegicus; assay: Concentration that produces 50% of the maximal response to compound in rat thoracic aorta strips in the presence of PBZ and IDA
[15] = species on record: Rattus norvegicus; assay: Percent of maximal contractile response to compound in rat thoracic aorta strips in the presence of calcium deficient buffer
Procedure, shortened: (§5)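 Cumulative analog concentration-response curves were run on rat thoracic aorta strips in calcium-deficient PSS. Responses were read 35–45 min after each addition. Emax is relative to the maximal contraction of the compound alone in normal PSS. Mean ± SEM, n = 3–4; paired t test.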

[16] = species on record: Rattus norvegicus; assay: Percent of maximal contractile response to compound in rat thoracic aorta strips in the presence of verapamil
Procedure, shortened: (§6)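 Verapamil was given for 60 min before cumulative analog curves on rat aortic strips; the methods give 10^-5 M and the table footnote gives 10^-6 M. Responses were read 35–45 min after each addition. Emax is relative to the compound's own maximal contraction without verapamil. Mean ± SEM, n = 3–4.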

[17] = species on record: Rattus norvegicus; assay: Percent of maximal contractile response to compound in rat thoracic aorta strips presence of PBZ and CIR
[18] = species on record: Rattus norvegicus; assay: Percent of maximal contractile response to compound in rat thoracic aorta strips in the presence of PBZ and IDA at 0.1 uM
Procedure, shortened: (§7)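 Strips were exposed to 30 nM PBZ for 20 min, washed out, then held in idazoxan for 1 h: 0.1 μM or 1 μM. Analog-induced contractions were read 20–30 min after addition and expressed against the 30 μM phenylephrine maximum obtained before treatment.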

[19] = species on record: Rattus norvegicus; assay: Percent of maximal contractile response to compound in rat thoracic aorta strips in the presence of PBZ and IDA at 1 uM; procedure, shortened: as §7
[20] = species on record: Rattus norvegicus; assay: Concentration that produces 50% of the maximal response to compound in rat thoracic aorta strips in the presence of PBZ and IDA at 0.1 uM; type: functional; procedure, shortened: as §7
[21] = species on record: Rattus norvegicus; assay: Concentration that produces 50% of the maximal response to compound in rat thoracic aorta strips in the presence of PBZ and IDA at 1 uM; type: functional; procedure, shortened: as §7
[22] = species on record: Rattus norvegicus; assay: Concentration that produces 50% of the maximal response to compound in rat thoracic aorta strips in the presence of calcium deficient buffer; type: functional; procedure, shortened: as §5
[23] = species on record: Rattus norvegicus; assay: Concentration that produces 50% of the maximal response to compound in rat thoracic aorta strips in the presence of verapamil; type: functional; procedure, shortened: as §6
[24] = Rattus norvegicus, Thoracic aorta, read-out: Emax
[25] = Rattus norvegicus, Thoracic aorta

pEC50 [7, 25]	pEC50 [8]	pEC50 [10]	pEC50 [11]	pEC50 [12]	Compound	Emax [1] [%]	Emax [2] [%]	Emax [3] [%]	Emax [4, 24] [%]	Emax [5] [%]	other results
4.54	4.59	4.41	4.44	4.51	S=C=Nc1ccc(Cc2ncc[nH]2)cc1	35	68	70	100	102	Emax [6]: 79%; pEC50 [9]: 4.39
			4.24	5.00	S=C=Nc1ccc(CC2=NCCN2)cc1I		28	31			
			3.89	3.94	O=C(CCl)Nc1ccc(CC2=NCCN2)cc1		32	41			
4.76	4.79	4.28	4.33	4.16	S=C=Nc1ccc(OCC2=NCCN2)cc1	11	117	108	100	117	Emax [13]: 110%; pEC50 [14]: 4.79
				4.33	O=C(CI)Nc1ccc(CC2=NCCN2)cc1		13	25			
4.74	4.83	4.17	4.54	4.54	S=C=Nc1ccc(CCC2=NCCN2)cc1	21	102	107	100	100	Emax [6]: 114%; pEC50 [9]: 4.74
	4.37	4.70	4.28	4.32	S=C=Nc1ccc(CC2=NCCN2)cc1	42	100	118	100		Emax [15]: 34%; Emax [16]: 48%; Emax [17]: 94%; Emax ([4]; rat, in vitro): 100%; Emax [18]: 104%; Emax [19]: 105%; pEC50 [7]: 4.35 and 5.24; pEC50 [20]: 4.27; pEC50 [21]: 4.27; pEC50 [22]: 4.90; pEC50 [23]: 4.67

Compound	pEC50 [7, 25]	pEC50 [8]	pEC50 [10]	pEC50 [11]	pEC50 [12]	Emax [1] [%]	Emax [2] [%]	Emax [3] [%]	Emax [4, 24] [%]	Emax [5] [%]	other results
Cc1ccc(CC2=NCCN2)cc1					4.24		5	14			
CN(C)CCc1ccc(N=C=S)cc1	4.77		4.31	4.48	4.39	29	113	98	100		Emax ([4]; rat, in vitro): 91% and 94%; pEC50 [7]: 4.77 and 4.79
Nc1ccc(CC2=NCCN2)cc1				4.51	5.52		9	69			
